ChEMBL document CHEMBL2434922, “Microwave assisted synthesis of dihydrobenzo[4,5]imidazo[1,2-a]pyrimidin-4-ones; synthesis, in vitro antimicrobial and anticancer activities of novel coumarin substituted dihydrobenzo[4,5]imidazo[1,2-a]pyrimidin-4-ones” (2013)
≈ marks a conversion by molar mass, not a printed value.

Legend:
Type in all cases: functional
[1] = tested on: Streptococcus mutans; assay: Antibacterial activity against Streptococcus mutans assessed as growth inhibition after 18 hrs by broth microdilution method
[2] = tested on: Escherichia coli; assay: Antibacterial activity against Escherichia coli assessed as growth inhibition after 18 hrs by broth microdilution method
[3] = tested on: Aspergillus niger; assay: Antifungal activity against Aspergillus niger assessed as growth inhibition after 48 to 72 hrs by broth microdilution method
[4] = tested on: Staphylococcus aureus; assay: Antibacterial activity against Staphylococcus aureus assessed as growth inhibition after 18 hrs by broth microdilution method
[5] = tested on: Fusarium oxysporum; assay: Antifungal activity against Fusarium oxysporum assessed as growth inhibition after 48 to 72 hrs by broth microdilution method
[6] = tested on: Candida albicans; assay: Antifungal activity against Candida albicans assessed as growth inhibition after 48 to 72 hrs by broth microdilution method
[7] = Cytotoxicity against mouse Daltons ascitic lymphoma cells assessed as dead cells at 100 ug/ml after 3 hrs by trypan blue exclusion assay relative to control
How it was run: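 DAL cells (0.2 mL, 10⁶ cells/mL) mixed with ice-cold PBS pH 7.4 and compound (100 µg/mL), held at 37 °C under 5% CO₂ for 3 h. Aliquot then stained with 0.4% trypan blue in normal saline for 5–15 min at room temperature. Live and dead cells counted in a Neubauer chamber; % dead = dead/(dead+live) × 100.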

[8] = tested on: Klebsiella pneumoniae; assay: Antibacterial activity against Klebsiella pneumoniae assessed as growth inhibition after 18 hrs by broth microdilution method
[9] = tested on: Enterococcus faecalis; assay: Antibacterial activity against Enterococcus faecalis assessed as growth inhibition after 18 hrs by broth microdilution method
[10] = tested on: Pseudomonas aeruginosa; assay: Antibacterial activity against Pseudomonas aeruginosa assessed as growth inhibition after 18 hrs by broth microdilution method
[11] = tested on: Penicillium chrysogenum; assay: Antifungal activity against Penicillium chrysogenum assessed as growth inhibition after 48 to 72 hrs by broth microdilution method
[12] = tested on: Aspergillus flavus; assay: Antifungal activity against Aspergillus flavus assessed as growth inhibition after 48 to 72 hrs by broth microdilution method
[13] = tested on: Aspergillus fumigatus; assay: Antifungal activity against Aspergillus fumigatus assessed as growth inhibition after 48 to 72 hrs by broth microdilution method

Row | SMILES | MIC [1] [µg/mL] | MIC [2] [µg/mL] | MIC [3] [µg/mL] | MIC [4] [µg/mL] | MIC [5] [µg/mL] | MIC [6] [µg/mL] | mortality at 100 µg/mL [7] [%] | MIC [8] [µg/mL] | MIC [9] [µg/mL] | MIC [10] [µg/mL] | MIC [11] [µg/mL] | MIC [12] [µg/mL] | MIC [13] [µg/mL]
1 | Oc1cc(-c2ccccc2)nc2nc3ccccc3n12 | 100 (≈ 383 µM) | 100 (≈ 383 µM) | 6.25 (≈ 23.9 µM) | 100 (≈ 383 µM) | 0.2 (≈ 0.765 µM) | 1.6 (≈ 6.12 µM) | 58 | 100 (≈ 383 µM) | 0.2 (≈ 0.765 µM) | 100 (≈ 383 µM) | 0.2 (≈ 0.765 µM) | 0.8 (≈ 3.06 µM) | 0.8 (≈ 3.06 µM)
2 | CC(C)c1cc(=O)n2c3ccccc3n(Cc3cc(=O)oc4ccc(Br)cc34)c2n1 | > 100 | 100 (≈ 215 µM) | 25 (≈ 53.8 µM) | > 100 | 0.2 (≈ 0.431 µM) | 50 (≈ 108 µM) | 47 | > 100 | 0.8 (≈ 1.72 µM) | > 100 | 0.2 (≈ 0.431 µM) | 0.8 (≈ 1.72 µM) | 0.8 (≈ 1.72 µM)
3 | CC(C)c1cc(=O)n2c3ccccc3n(Cc3cc(=O)oc4ccc(Cl)cc34)c2n1 | 12.5 (≈ 29.8 µM) | 100 (≈ 238 µM) | 12.5 (≈ 29.8 µM) | 100 (≈ 238 µM) | 0.2 (≈ 0.476 µM) | 50 (≈ 119 µM) | 88 | 100 (≈ 238 µM) | 0.4 (≈ 0.953 µM) | 100 (≈ 238 µM) | 0.4 (≈ 0.953 µM) | 1.6 (≈ 3.81 µM) | 0.8 (≈ 1.91 µM)
4 | COc1ccc2oc(=O)cc(Cn3c4ccccc4n4c(=O)cc(C(C)C)nc34)c2c1 | 3.16 (≈ 7.61 µM) | 100 (≈ 241 µM) | 50 (≈ 120 µM) | 100 (≈ 241 µM) | 0.2 (≈ 0.481 µM) | 25 (≈ 60.2 µM) | 62 | 100 (≈ 241 µM) | 0.4 (≈ 0.963 µM) | > 100 | 0.8 (≈ 1.93 µM) | 0.8 (≈ 1.93 µM) | 0.8 (≈ 1.93 µM)
5 | CC(C)c1cc(=O)n2c3ccccc3n(Cc3cc(=O)oc4ccc(F)cc34)c2n1 | 0.8 (≈ 1.98 µM) | 100 (≈ 248 µM) | 1.6 (≈ 3.97 µM) | 100 (≈ 248 µM) | 0.2 (≈ 0.496 µM) | 25 (≈ 62 µM) | 81 | 100 (≈ 248 µM) | 0.4 (≈ 0.992 µM) | 100 (≈ 248 µM) | 0.4 (≈ 0.992 µM) | 1.6 (≈ 3.97 µM) | 0.8 (≈ 1.98 µM)
6 | Cc1cc(C)c2oc(=O)cc(Cn3c4ccccc4n4c(=O)cc(C(F)(F)F)nc34)c2c1 | 0.2 (≈ 0.455 µM) | 100 (≈ 228 µM) | 3.12 (≈ 7.1 µM) | 100 (≈ 228 µM) | 0.2 (≈ 0.455 µM) | 50 (≈ 114 µM) | 78 | 100 (≈ 228 µM) | 0.4 (≈ 0.91 µM) | 100 (≈ 228 µM) | 0.2 (≈ 0.455 µM) | 3.12 (≈ 7.1 µM) | 1.6 (≈ 3.64 µM)
7 | Cc1ccc2oc(=O)cc(Cn3c4ccccc4n4c(=O)cc(C(F)(F)F)nc34)c2c1 | 12.5 (≈ 29.4 µM) | 100 (≈ 235 µM) | 12.5 (≈ 29.4 µM) | 100 (≈ 235 µM) | 0.2 (≈ 0.47 µM) | 50 (≈ 118 µM) | 69 | 100 (≈ 235 µM) | 0.4 (≈ 0.94 µM) | > 100 | 0.2 (≈ 0.47 µM) | 12.5 (≈ 29.4 µM) | 25 (≈ 58.8 µM)
8 | O=c1cc(Cn2c3ccccc3n3c(=O)cc(C(F)(F)F)nc23)c2cc(F)ccc2o1 | 12.5 (≈ 29.1 µM) | 100 (≈ 233 µM) | 25 (≈ 58.2 µM) | 100 (≈ 233 µM) | 0.2 (≈ 0.466 µM) | 50 (≈ 116 µM) | 79 | 100 (≈ 233 µM) | 0.8 (≈ 1.86 µM) | 100 (≈ 233 µM) | 0.2 (≈ 0.466 µM) | 1.6 (≈ 3.73 µM) | 1.6 (≈ 3.73 µM)
9 | COc1ccc2oc(=O)cc(Cn3c4ccccc4n4c(=O)cc(C(F)(F)F)nc34)c2c1 | 12.5 (≈ 28.3 µM) | 100 (≈ 227 µM) | 25 (≈ 56.6 µM) | 100 (≈ 227 µM) | 0.2 (≈ 0.453 µM) | 50 (≈ 113 µM) | 58 | 100 (≈ 227 µM) | 0.4 (≈ 0.906 µM) | > 100 | 0.4 (≈ 0.906 µM) | 3.12 (≈ 7.07 µM) | 6.25 (≈ 14.2 µM)
10 | COc1ccc(-c2cc(=O)n3c(n2)[nH]c2ccccc23)cc1 | 100 (≈ 343 µM) | 100 (≈ 343 µM) | 25 (≈ 85.8 µM) | 100 (≈ 343 µM) | 0.2 (≈ 0.687 µM) | 6.25 (≈ 21.5 µM) | 64 | 100 (≈ 343 µM) | 0.2 (≈ 0.687 µM) | 100 (≈ 343 µM) | 0.4 (≈ 1.37 µM) | 0.8 (≈ 2.75 µM) | 1.6 (≈ 5.49 µM)
11 | O=c1cc(-c2ccc(F)cc2)nc2[nH]c3ccccc3n12 | 12.5 (≈ 44.8 µM) | 100 (≈ 358 µM) | 1.6 (≈ 5.73 µM) | 100 (≈ 358 µM) | 0.4 (≈ 1.43 µM) | 1.6 (≈ 5.73 µM) | 83 | 100 (≈ 358 µM) | 0.2 (≈ 0.716 µM) | 100 (≈ 358 µM) | 0.4 (≈ 1.43 µM) | 0.2 (≈ 0.716 µM) | 0.2 (≈ 0.716 µM)
12 | O=c1cc(-c2cccc(Cl)c2)nc2[nH]c3ccccc3n12 | 25 (≈ 84.5 µM) | 100 (≈ 338 µM) | 25 (≈ 84.5 µM) | 100 (≈ 338 µM) | 0.2 (≈ 0.676 µM) | 1.6 (≈ 5.41 µM) | 71 | 100 (≈ 338 µM) | 0.2 (≈ 0.676 µM) | 100 (≈ 338 µM) | 0.4 (≈ 1.35 µM) | 0.2 (≈ 0.676 µM) | 0.2 (≈ 0.676 µM)
13 | O=c1cc(C(F)(F)F)nc2[nH]c3ccccc3n12 | 50 (≈ 197 µM) | 100 (≈ 395 µM) | 6.25 (≈ 24.7 µM) | 100 (≈ 395 µM) | 0.2 (≈ 0.79 µM) | 1.6 (≈ 6.32 µM) | 80 | 100 (≈ 395 µM) | 0.2 (≈ 0.79 µM) | 100 (≈ 395 µM) | 0.4 (≈ 1.58 µM) | 0.8 (≈ 3.16 µM) | 0.8 (≈ 3.16 µM)
14 | O=c1cc(-c2cccc(F)c2)nc2[nH]c3ccccc3n12 | 12.5 (≈ 44.8 µM) | 100 (≈ 358 µM) | 12.5 (≈ 44.8 µM) | 100 (≈ 358 µM) | 0.4 (≈ 1.43 µM) | 1.6 (≈ 5.73 µM) | 54 | 100 (≈ 358 µM) | 0.2 (≈ 0.716 µM) | 25 (≈ 89.5 µM) | 0.2 (≈ 0.716 µM) | 0.8 (≈ 2.86 µM) | 0.8 (≈ 2.86 µM)
15 | O=c1cc(-c2ccc(C(F)(F)F)cc2)nc2[nH]c3ccccc3n12 | > 100 | > 100 | 100 (≈ 304 µM) | > 100 | 0.2 (≈ 0.607 µM) | 6.25 (≈ 19 µM) | 79 | > 100 | 0.2 (≈ 0.607 µM) | > 100 | 0.2 (≈ 0.607 µM) | 1.6 (≈ 4.86 µM) | 1.6 (≈ 4.86 µM)
16 | O=C(O)c1cn(C2CC2)c2cc(N3CCNCC3)c(F)cc2c1=O [CIPROFLOXACIN] | 2 (≈ 6.04 µM) | – | – | 2 (≈ 6.04 µM) | – | – | – | 1 (≈ 3.02 µM) | 2 (≈ 6.04 µM) | – | – | – | –
17 | OC(Cn1cncn1)(Cn1cncn1)c1ccc(F)cc1F [FLUCONAZOLE] | – | – | 8 (≈ 26.1 µM) | – | 8 (≈ 26.1 µM) | 16 (≈ 52.2 µM) | – | – | – | – | 8 (≈ 26.1 µM) | 8 (≈ 26.1 µM) | 8 (≈ 26.1 µM)
18 | O=c1[nH]cc(F)c(=O)[nH]1 [FLUOROURACIL] | – | – | – | – | – | – | 88 | – | – | – | – | – | –
